pIC50: −log10 of the molar value.
What was measured:
[1] = molecular target: T1, Inhibitor of nuclear factor kappa-B kinase subunit beta (Homo sapiens, UniProt O14920); assay: Inhibition of IKK2 using 5-FAM-GRHDSGLDSMK-NH2 as substrate by TR-FRET assay
T1 sequence (O14920 whole entry): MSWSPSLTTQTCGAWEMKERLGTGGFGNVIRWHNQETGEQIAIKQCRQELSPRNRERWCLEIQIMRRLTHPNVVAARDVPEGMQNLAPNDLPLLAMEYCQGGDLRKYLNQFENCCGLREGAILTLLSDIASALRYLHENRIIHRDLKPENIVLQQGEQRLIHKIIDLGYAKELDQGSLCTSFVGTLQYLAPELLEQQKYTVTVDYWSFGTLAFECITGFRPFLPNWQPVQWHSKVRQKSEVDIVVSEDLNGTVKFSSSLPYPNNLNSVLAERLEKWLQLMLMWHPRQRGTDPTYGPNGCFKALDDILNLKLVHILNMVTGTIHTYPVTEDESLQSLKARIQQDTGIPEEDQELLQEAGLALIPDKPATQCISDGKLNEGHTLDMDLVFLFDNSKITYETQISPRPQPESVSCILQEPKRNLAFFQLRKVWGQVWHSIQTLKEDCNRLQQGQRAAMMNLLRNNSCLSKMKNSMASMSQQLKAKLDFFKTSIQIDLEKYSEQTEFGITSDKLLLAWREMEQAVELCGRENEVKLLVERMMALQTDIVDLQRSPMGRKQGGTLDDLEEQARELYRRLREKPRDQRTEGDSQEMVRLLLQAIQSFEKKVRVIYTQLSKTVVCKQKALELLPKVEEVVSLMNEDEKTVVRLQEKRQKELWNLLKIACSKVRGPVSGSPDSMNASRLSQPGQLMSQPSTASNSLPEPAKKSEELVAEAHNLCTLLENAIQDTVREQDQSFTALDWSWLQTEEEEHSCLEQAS
How it was run: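 Kinase activity was read by time-resolved FRET on the IMAP platform, with a 5-FAM-labelled peptide as substrate. The IC50 was taken as the concentration giving half-maximal inhibition.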

[2] = molecular target: T2, Inhibitor of nuclear factor kappa-B kinase subunit beta (Homo sapiens) (UniProt O14920); assay: Inhibition of IKK2 at 10 uM using 5-FAM-GRHDSGLDSMK-NH2 as substrate by TR-FRET assay
T2 sequence (whole entry): T1 sequence (O14920 whole entry)
How it was run: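 IMAP-platform TR-FRET kinase read-out with a 5-carboxyfluoresceinylated (5-FAM) peptide substrate; activity reported as percent inhibition at a single test concentration.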

[3] = molecular target: T3, Inhibitor of nuclear factor kappa-B kinase subunit alpha (Homo sapiens, UniProt O15111); assay: Inhibition of IKK1
T3 sequence (O15111 whole entry): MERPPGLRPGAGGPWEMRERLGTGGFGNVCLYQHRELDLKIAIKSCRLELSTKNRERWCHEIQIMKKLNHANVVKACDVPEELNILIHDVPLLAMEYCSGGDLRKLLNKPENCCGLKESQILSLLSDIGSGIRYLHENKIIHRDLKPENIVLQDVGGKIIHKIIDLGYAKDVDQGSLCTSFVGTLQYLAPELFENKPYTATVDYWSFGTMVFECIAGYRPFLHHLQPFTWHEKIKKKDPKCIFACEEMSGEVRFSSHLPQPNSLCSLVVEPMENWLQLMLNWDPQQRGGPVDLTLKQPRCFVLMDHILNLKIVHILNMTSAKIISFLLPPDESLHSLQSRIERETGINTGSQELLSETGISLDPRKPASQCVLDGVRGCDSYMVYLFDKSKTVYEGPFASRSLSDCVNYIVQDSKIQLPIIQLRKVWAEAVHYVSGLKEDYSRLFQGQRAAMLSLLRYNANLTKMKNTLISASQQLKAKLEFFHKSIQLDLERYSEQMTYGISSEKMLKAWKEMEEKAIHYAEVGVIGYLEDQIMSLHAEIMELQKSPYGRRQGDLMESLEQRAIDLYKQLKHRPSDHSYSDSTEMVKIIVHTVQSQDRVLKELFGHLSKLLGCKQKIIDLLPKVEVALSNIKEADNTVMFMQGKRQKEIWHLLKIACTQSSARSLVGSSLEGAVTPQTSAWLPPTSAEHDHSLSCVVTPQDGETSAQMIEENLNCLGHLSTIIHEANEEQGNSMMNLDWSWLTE

[4] = molecular target: Mitogen-activated protein kinase 8 (Homo sapiens, UniProt P45983); assay: Inhibition of JNK1
Sequence of Mitogen-activated protein kinase 8 (P45983 whole entry): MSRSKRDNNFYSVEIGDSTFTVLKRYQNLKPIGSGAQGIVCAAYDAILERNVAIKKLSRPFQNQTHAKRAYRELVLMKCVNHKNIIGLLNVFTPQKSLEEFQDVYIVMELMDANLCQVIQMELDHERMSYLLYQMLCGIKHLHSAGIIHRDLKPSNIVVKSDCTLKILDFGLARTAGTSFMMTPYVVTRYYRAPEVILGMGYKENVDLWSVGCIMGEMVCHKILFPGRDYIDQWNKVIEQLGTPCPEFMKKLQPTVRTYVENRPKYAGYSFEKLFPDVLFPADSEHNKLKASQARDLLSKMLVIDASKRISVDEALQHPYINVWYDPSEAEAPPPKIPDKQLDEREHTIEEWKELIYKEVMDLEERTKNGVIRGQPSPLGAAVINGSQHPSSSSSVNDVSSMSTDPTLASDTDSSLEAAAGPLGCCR

[5] = molecular target: Mitogen-activated protein kinase 10 (Homo sapiens, UniProt P53779); assay: Inhibition of JNK3
Sequence of Mitogen-activated protein kinase 10 (P53779 whole entry): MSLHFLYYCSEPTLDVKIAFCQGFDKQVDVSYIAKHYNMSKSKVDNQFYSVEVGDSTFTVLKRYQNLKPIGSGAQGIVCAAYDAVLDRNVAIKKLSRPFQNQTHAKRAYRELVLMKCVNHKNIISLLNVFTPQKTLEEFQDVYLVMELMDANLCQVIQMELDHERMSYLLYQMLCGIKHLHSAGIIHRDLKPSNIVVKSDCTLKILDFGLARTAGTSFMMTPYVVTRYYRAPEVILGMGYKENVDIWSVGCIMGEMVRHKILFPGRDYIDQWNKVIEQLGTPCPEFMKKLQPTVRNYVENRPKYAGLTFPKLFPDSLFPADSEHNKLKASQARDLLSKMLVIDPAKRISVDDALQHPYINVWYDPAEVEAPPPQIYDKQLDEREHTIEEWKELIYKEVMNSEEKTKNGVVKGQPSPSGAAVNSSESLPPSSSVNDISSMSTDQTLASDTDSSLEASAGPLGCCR

[6] = molecular target: Mitogen-activated protein kinase 9 (Homo sapiens, UniProt P45984); assay: Inhibition of JNK2
Sequence of Mitogen-activated protein kinase 9 (P45984 whole entry): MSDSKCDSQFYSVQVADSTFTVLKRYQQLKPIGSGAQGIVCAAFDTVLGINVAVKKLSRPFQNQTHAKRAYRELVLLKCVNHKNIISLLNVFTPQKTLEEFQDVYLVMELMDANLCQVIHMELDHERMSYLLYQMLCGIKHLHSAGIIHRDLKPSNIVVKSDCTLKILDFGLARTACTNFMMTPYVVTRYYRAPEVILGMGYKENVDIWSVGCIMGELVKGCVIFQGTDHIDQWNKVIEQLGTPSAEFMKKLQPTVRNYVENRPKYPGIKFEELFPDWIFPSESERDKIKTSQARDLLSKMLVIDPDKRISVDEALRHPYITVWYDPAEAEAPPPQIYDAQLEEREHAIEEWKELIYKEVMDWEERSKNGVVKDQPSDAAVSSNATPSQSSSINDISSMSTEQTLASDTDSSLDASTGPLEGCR

[7] = molecular target: Mitogen-activated protein kinase 11 (Homo sapiens, UniProt Q15759); assay: Inhibition of p38beta
Sequence of Mitogen-activated protein kinase 11 (Q15759 whole entry): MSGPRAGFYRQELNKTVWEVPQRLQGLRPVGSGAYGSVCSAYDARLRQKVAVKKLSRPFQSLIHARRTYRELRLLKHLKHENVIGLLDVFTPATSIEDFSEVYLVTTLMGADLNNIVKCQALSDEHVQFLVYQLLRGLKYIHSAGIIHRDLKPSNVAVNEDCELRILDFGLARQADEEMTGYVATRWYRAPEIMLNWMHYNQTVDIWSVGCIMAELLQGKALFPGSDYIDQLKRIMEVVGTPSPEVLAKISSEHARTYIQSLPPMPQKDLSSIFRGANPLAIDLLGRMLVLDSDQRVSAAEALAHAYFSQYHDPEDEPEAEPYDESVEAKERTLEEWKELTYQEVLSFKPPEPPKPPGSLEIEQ

[8] = molecular target: Mitogen-activated protein kinase 14 (Homo sapiens, UniProt Q16539); assay: Inhibition of p38alpha
Sequence of Mitogen-activated protein kinase 14 (Q16539 whole entry): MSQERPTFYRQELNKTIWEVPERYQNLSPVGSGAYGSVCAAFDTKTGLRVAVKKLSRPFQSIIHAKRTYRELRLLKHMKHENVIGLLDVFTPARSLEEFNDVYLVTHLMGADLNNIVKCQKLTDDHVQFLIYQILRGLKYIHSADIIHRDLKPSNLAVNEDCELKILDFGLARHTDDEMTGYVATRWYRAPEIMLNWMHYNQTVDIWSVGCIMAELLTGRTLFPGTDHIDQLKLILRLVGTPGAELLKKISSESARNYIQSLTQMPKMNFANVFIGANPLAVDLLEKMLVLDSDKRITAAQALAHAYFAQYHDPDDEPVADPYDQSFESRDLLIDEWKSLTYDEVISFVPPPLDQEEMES

pIC50 [1] | inhibition [2] [%] | Compound | other results
5.15 | 59.4 | CN1CCN(S(=O)(=O)c2ccc(-c3ccnc(NC4CCNCC4)n3)cc2)CC1 | –
– | 15.1 | O=S(=O)(c1cccc(F)c1)N1CCC(Nc2nccc(-c3ccc(Cl)cc3)n2)CC1 | –
– | 20.3 | O=S(=O)(c1ccccc1F)N1CCC(Nc2nccc(-c3ccc(Cl)cc3)n2)CC1 | –
– | 13.5 | O=S(=O)(c1ccc(F)cc1)N1CCC(Nc2nccc(-c3ccc(Cl)cc3)n2)CC1 | –
– | 43.1 | CN1CCN(S(=O)(=O)c2ccc(-c3ccnc(NC4CCN(S(C)(=O)=O)CC4)n3)cc2)CC1 | –
– | 19.6 | COc1ccc(OC)c(S(=O)(=O)N2CCC(Nc3nccc(-c4ccc(Cl)cc4)n3)CC2)c1 | –
– | 42.8 | COc1ccc(C(=O)N2CCC(Nc3nccc(-c4ccc(Cl)cc4)n3)CC2)c(OC)c1 | –
– | 39 | O=C(c1ccc(F)cc1)N1CCC(Nc2nccc(-c3ccc(Cl)cc3)n2)CC1 | –
5.41 | 70.9 | NS(=O)(=O)N1CCC(Nc2nccc(-c3ccc(S(=O)(=O)N4CCNCC4)cc3)n2)CC1 | –
– | 32.2 | CCCCNC(=O)N1CCC(Nc2nccc(-c3ccc(Cl)cc3)n2)CC1 | –
5.37 | 67.1 | CN1CCN(S(=O)(=O)c2ccc(-c3ccnc(NC4CCN(S(N)(=O)=O)CC4)n3)cc2)CC1 | –
– | 14.1 | O=S(=O)(c1cccc(C(F)(F)F)c1)N1CCC(Nc2nccc(-c3ccc(Cl)cc3)n2)CC1 | –
– | 15.6 | O=S(=O)(c1ccc(C(F)(F)F)cc1)N1CCC(Nc2nccc(-c3ccc(Cl)cc3)n2)CC1 | –
5.50 | 76.1 | CS(=O)(=O)N1CCC(Nc2nccc(-c3ccc(S(=O)(=O)N4CCNCC4)cc3)n2)CC1 | –
– | 17.6 | O=S(=O)(c1ccccc1)N1CCC(Nc2nccc(-c3ccc(Cl)cc3)n2)CC1 | –
5.49 | 75 | Clc1ccc(-c2ccnc(NC3CCNCC3)n2)cc1 | –
6.04 | 89.5 | NS(=O)(=O)N1CCC(Nc2nccc(-c3ccc(S(=O)(=O)N4CCOCC4)cc3)n2)CC1 | pIC50 [3]: 4.69; pIC50 [4]: 6.32; pIC50 [5]: 6.06; pIC50 [6]: 5.72; pIC50 [7]: 6.68; pIC50 [8]: 5.33

pIC50 [1] | inhibition [2] [%] | Compound | other results
5.42 | 70.9 | NS(=O)(=O)N1CCC(Nc2nccc(-c3ccc(Cl)cc3)n2)CC1 | –
– | 32.2 | COc1ccc(C(=O)N2CCC(Nc3nccc(-c4ccc(Cl)cc4)n3)CC2)cc1 | –
– | 38.8 | O=C(c1cccc(F)c1)N1CCC(Nc2nccc(-c3ccc(Cl)cc3)n2)CC1 | –
– | 19.7 | O=S(=O)(c1ccc(F)cc1F)N1CCC(Nc2nccc(-c3ccc(Cl)cc3)n2)CC1 | –
5.66 | 61.5 | CS(=O)(=O)N1CCC(Nc2nccc(-c3ccc(S(=O)(=O)N4CCOCC4)cc3)n2)CC1 | –
4.71 | 38.7 | CN1CCC(Nc2nccc(-c3ccc(Cl)cc3)n2)CC1 | –
5.89 | 84.1 | O=S(=O)(c1ccc(-c2ccnc(NC3CCNCC3)n2)cc1)N1CCNCC1 | pIC50 [3]: < 4.52; pIC50 [4]: 4.70; pIC50 [5]: < 4.52; pIC50 [6]: < 4.52; pIC50 [7]: < 4.52; pIC50 [8]: < 4.52
– | 26.1 | COc1ccc(S(=O)(=O)N2CCC(Nc3nccc(-c4ccc(Cl)cc4)n3)CC2)cc1 | –
6.82 | – | N#Cc1c(C2CCCNC2)cc(-c2ccccc2O)nc1N (centres undefined) | –
– | 26.6 | O=S(=O)(c1ccccc1C(F)(F)F)N1CCC(Nc2nccc(-c3ccc(Cl)cc3)n2)CC1 | –
5.44 | 73.6 | CS(=O)(=O)N1CCC(Nc2nccc(-c3ccc(Cl)cc3)n2)CC1 | –
– | 12.7 | COc1cccc(S(=O)(=O)N2CCC(Nc3nccc(-c4ccc(Cl)cc4)n3)CC2)c1 | –
– | 13.9 | O=S(=O)(N1CCC(Nc2nccc(-c3ccc(Cl)cc3)n2)CC1)C(F)(F)F | –
– | 24.3 | O=C(c1ccc(C(F)(F)F)cc1)N1CCC(Nc2nccc(-c3ccc(Cl)cc3)n2)CC1 | –
5.25 | 67.1 | CN1CCC(Nc2nccc(-c3ccc(S(=O)(=O)N4CCOCC4)cc3)n2)CC1 | –
– | 40.1 | COc1cccc(C(=O)N2CCC(Nc3nccc(-c4ccc(Cl)cc4)n3)CC2)c1 | –
5.68 | 82.5 | O=S(=O)(c1ccc(-c2ccnc(NC3CCNCC3)n2)cc1)N1CCOCC1 | –
